Experimental data reported in paper PMC10441371 (bioRxiv, 2023).
Entries after “also recorded” stand apart in the source; their conditions may differ. Counter-ions that a name gives are not always drawn. Like-named read-outs stand apart in the source and are kept apart here.

Experiments:
[1] = assay type: in vivo, Sprague Dawley rats; settings: for Levels in liver, mean (SD): wet weight; for Detection in the brain: PCB 52 exposed rats
thyroid hormone receptor = settings: ref Kitamura et al., 2005; cited from earlier work
estrogenic activity = settings: ref Kitamura et al., 2005; cited from earlier work
SULT2A1 = settings: ref Parker et al., 2018; cited from earlier work
SULT1E1 = settings: ref Parker et al., 2018; cited from earlier work
N27 cell line = settings: ref Rodriguez et al., 2018; cited from earlier work
SH-SY5Y cell line = settings: ref Rodriguez et al., 2018; cited from earlier work
[2] = General toxicity: body and organ weights after IP exposure; assay type: in vivo, Sprague Dawley rats
How it was run: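 Rats were female Sprague Dawley, 4–5 weeks old and 75–100 g, acclimated 1 week. Each received a single IP dose of corn oil vehicle or test compound at 1, 10 or 100 mg/kg BW. Body weight was recorded at 5 time points over 3 weeks. After CO2 euthanasia, liver, spleen and thymus were excised; liver weight was adjusted for body weight. Groups were compared by one-way ANOVA with Tukey, p<0.05.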

[3] = test system: endogenous serum metabolites; test: Targeted metabolomics of serum samples; assay type: in vivo, Sprague Dawley rats; settings: 0 to 100 mg/kg BW IP, 3 weeks
How it was run: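 In female Sprague Dawley rats, serum was taken 3 weeks after a single IP dose of vehicle or 1–100 mg/kg test compound. Heart blood clotted ≥30 min at room temperature and was spun at 2,500 g (10 min, 4°C). Extracts (solvent:sample 18:1, −20°C 1 h) were methoximated (60°C 1 h), then TMS-derivatized (60°C 30 min). GC-Orbitrap analysis used EI full scan m/z 56.7–850 against a 94-metabolite list. Intensities were total-normalized; data were analyzed by PLS-DA and dose linear regression with Benjamini-Hochberg FDR.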

[4] = test system: dopamine and its metabolites, DOPAL and DOPAC; test: Dopamine and metabolites analysis in striatum; assay type: in vivo, Sprague Dawley rats; settings: different doses of PCB 52 IP, 3 weeks post injection, vs vehicle
How it was run: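 Female Sprague Dawley rats (4–5 weeks, 75–100 g, acclimated 1 week) got a single IP injection of corn oil or test compound in corn oil at 1, 10 or 100 mg/kg BW. They were euthanized after 3 weeks by CO2 and thoracotomy. Nigrostriatal tissue was homogenized in ice-cold 0.3 M perchloric acid and spun at 10,000 g for 10 min. Supernatant went to capillary HPLC with coulometric detection (guard +350, E1 −150, E2 +200 mV). Values are pmol/mg tissue; ANOVA with Tukey.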

[5] = male rats, single IP dose 150 mg/kg BW; ref Parkinson et al., 1983; cited from earlier work
CYP2B = settings: PCB 52 exposure; ref Parkinson et al., 1983; cited from earlier work
[6] = 10 mg/kg BW PCB 52 IP, 3 weeks after dosing, N = 3
[7] = 100 mg/kg BW PCB 52 IP, 3 weeks after dosing, N = 5
[8] = 1, 10 or 100 mg/kg BW IP, 3 weeks, body weight-adjusted, vs vehicle
[9] = no dose-response relationship observed

For `Oc1cc(Cl)c(-c2cc(Cl)ccc2Cl)cc1Cl` [4-OH-PCB 52, 2,5-dichloro-4-(2,5-dichlorophenyl)phenol], the “Levels in liver, mean (SD)” value [1, 6] was 0.15 ng/g, the “Levels in liver, mean (SD)” value [1, 7] was 0.57 ng/g and the “Detection in the brain” value [1] was “observed in the brain of one animal”. For the same molecule, the “Detection in adipose tissue” value ([1]; high-dose group (100 mg/kg BW)) was “detected only in adipose tissue from one animal”, the “Affinity for the thyroid hormone receptor” value (thyroid hormone receptor) was “low affinity” and the “Estrogenic activity in vitro” value (estrogenic activity) was “low estrogenic activity”. For the same molecule, the “Inhibition of SULT2A1” value (SULT2A1) was “inhibitors”.

In the case of `O=S(=O)(O)Oc1cc(Cl)c(-c2cc(Cl)ccc2Cl)cc1Cl` [PCB 52 sulfate], the “Inhibition of SULT2A1” value (SULT2A1) is given as “inhibitors”, the “Inhibition of SULT1E1” value (SULT1E1) is given as “inhibitor” and the Toxicity (N27 cell line) is given as “low micromolar range”. For the same molecule, the Toxicity (SH-SY5Y cell line) was “low micromolar range”.

For `Clc1ccc(Cl)c(-c2cc(Cl)ccc2Cl)c1` [PCB 52, 2,2',5,5'-Tetrachlorobiphenyl], the “Ratio of mean PCB 52 tissue levels, 100 mg/kg BW vs 10 mg/kg BW dose group” value ([1]; brain (lowest ratio)) was 2.9, the “Ratio of mean PCB 52 tissue levels, 100 mg/kg BW vs 10 mg/kg BW dose group” value ([1]; highest ratio among tissues, tissue not given) was 5.6 and the “Ratio of mean PCB 52 levels, 10 mg/kg BW vs 1 mg/kg BW dose group” value ([1]; liver) was ~7.0 times. The “Ratio of mean PCB 52 levels, 10 mg/kg BW vs 1 mg/kg BW dose group” value ([1]; serum) was “approximately 4.0 times”, the “Presence in tissues investigated (adipose, brain, liver, serum)” value ([1]; three weeks following the IP injection) was “present in all tissues investigated” and the “Effect on bodyweight-adjusted liver weights” value ([2]; 10 mg/kg BW IP, 3 weeks, vs vehicle group, p < 0.05) was “significantly smaller; also recorded: significant decrease”. The “Effect on overall body weight” value ([2]; 1, 10 or 100 mg/kg BW IP, 3-week study, vs vehicle) was “did not affect; also recorded: no significant impact”, the “Effect on spleen weights” value [2, 8] was “did not affect” and the “Effect on thymus weights” value [2, 8] was “did not affect”. The “Serum L-cysteine levels” value [3] was “decreased dose-dependent”, the “Serum L-histidine levels” value [3] was “dose-dependent increase” and the Serum cytosine levels [3] was “decreased dose-dependent”. The Serum erythrose levels [3] was “decreased dose-dependent”, the Serum glycine levels [3] was “dose-dependent increase” and the “Serum orotic acid levels” value [3] was “decreased dose-dependent”. The Serum sphingosine levels [3] was “decreased dose-dependent”, the “Serum linoleic acid levels” value [3, 9] was “significantly affected” and the Serum thymine levels [3, 9] was “significantly affected”. The “Number of significantly altered serum metabolites” value ([3]; out of the 81 metabolites included, raw p-values < 0.05) was 9, the “DOPAC levels in the striatum” value [4] was “no significant differences; also recorded: not significantly different” and the “DOPAL levels in the striatum” value [4] was “no significant differences; also recorded: not significantly different”. For the same molecule, the “Dopamine levels in the striatum” value [4] was “no significant differences; also recorded: not significantly different”, the “Bodyweight-adjusted liver weights vs control” value [5] was “not significantly different” and the “CYP2B enzyme activity in the rat liver” value (CYP2B) was “induced”.

For `Oc1cc(Cl)cc(-c2cc(Cl)ccc2Cl)c1Cl` [X1-PCB 52, 2,2’,5,5’-tetrachlorobiphenyl-3-ol], the “Estimated mean level in the serum” value ([1]; 10 mg/kg BW PCB 52 IP, 3 weeks after dosing) was 0.07 ng/kg BW, the “Levels in liver, mean (SD)” value [1, 6] was 0.28 ng/g and the “Levels in serum, mean (SD)” value [1, 7] was 0.69 ng/g. The “Levels in liver, mean (SD)” value [1, 7] was 0.85 ng/g, the “Detection in the brain” value [1] was “observed in the brain of one animal” and the “Detection in adipose tissue” value ([1]; all other exposure groups (below high dose)) was “below the LOD”. For the same molecule, the “Detection in adipose tissue” value ([1]; high-dose group (100 mg/kg BW)) was “present”.
